Measurements: the M2OR odorant receptor database
Numbering of substitutions follows the chain as printed.

How the values were obtained:
Settings in all cases: stereoisomer not certain
OR52N4 (Homo sapiens) = molecular target: T1, OR52N4 (Homo sapiens) (UniProt Q8NGI2)
T1 sequence (whole entry): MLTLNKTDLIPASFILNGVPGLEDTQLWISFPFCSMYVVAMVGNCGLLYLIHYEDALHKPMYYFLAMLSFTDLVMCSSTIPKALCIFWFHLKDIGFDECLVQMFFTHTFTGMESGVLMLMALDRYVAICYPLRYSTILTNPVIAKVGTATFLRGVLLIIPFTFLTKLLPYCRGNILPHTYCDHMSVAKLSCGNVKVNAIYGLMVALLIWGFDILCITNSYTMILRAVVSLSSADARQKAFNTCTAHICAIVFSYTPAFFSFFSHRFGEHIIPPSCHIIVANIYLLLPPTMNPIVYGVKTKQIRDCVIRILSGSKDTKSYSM
Outline: (§1)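 Assay methods differ from source to source, frequently being transient luciferase assays in mammalian cell lines. For each receptor–molecule pair, the label responsive (active) applies when the original authors judged the measured signal statistically different from baseline, and non-responsive (inactive) applies otherwise.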

OR52N5 (Homo sapiens) = molecular target: T2, OR52N5 (Homo sapiens) (UniProt Q8NH56)
T2 sequence (whole entry): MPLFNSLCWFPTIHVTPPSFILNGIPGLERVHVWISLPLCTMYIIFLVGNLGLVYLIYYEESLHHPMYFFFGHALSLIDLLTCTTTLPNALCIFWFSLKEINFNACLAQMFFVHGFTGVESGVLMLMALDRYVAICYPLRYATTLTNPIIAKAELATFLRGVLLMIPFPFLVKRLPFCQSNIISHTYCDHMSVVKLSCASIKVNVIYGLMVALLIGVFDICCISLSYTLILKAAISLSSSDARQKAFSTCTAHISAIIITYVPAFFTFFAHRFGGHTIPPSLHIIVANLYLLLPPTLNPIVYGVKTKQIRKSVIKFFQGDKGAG
Outline: as §1

OR52R1 (Homo sapiens) = molecular target: T3, OR52R1 (Homo sapiens) (UniProt Q8NGF1)
T3 sequence (whole entry): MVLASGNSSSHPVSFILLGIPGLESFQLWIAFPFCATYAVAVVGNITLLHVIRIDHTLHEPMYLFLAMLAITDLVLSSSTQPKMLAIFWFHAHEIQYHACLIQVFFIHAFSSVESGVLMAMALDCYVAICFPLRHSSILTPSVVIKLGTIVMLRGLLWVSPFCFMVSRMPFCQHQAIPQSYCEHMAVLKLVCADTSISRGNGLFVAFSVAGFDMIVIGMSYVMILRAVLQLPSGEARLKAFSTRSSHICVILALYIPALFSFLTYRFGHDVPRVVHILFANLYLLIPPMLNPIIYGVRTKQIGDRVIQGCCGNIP
Outline: as §1

OR52W1 (Homo sapiens) = molecular target: T4, OR52W1 (Homo sapiens) (UniProt Q6IF63)
T4 sequence (whole entry): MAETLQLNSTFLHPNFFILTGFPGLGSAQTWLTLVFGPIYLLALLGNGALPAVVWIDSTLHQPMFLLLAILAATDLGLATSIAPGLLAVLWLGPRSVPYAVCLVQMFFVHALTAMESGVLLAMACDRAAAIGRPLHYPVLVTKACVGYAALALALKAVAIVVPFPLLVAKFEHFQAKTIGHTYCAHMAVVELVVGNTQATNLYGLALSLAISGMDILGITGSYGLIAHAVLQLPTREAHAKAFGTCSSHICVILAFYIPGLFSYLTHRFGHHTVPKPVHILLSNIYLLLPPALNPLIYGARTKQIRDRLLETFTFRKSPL
Outline: as §1

OR56A1 (Homo sapiens) = molecular target: T5, OR56A1 (Homo sapiens) (UniProt Q8NGH5)
T5 sequence (whole entry): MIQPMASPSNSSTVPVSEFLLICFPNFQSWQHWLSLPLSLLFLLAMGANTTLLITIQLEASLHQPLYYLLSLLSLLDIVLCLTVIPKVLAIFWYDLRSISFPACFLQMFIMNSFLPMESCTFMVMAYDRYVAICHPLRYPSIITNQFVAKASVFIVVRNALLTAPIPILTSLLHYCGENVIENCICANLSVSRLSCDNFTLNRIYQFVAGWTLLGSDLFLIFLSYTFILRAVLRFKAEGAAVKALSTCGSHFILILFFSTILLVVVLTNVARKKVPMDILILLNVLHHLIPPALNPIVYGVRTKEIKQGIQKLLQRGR
Outline: as §1

OR56A3 (Homo sapiens) = molecular target: T6, OR56A3 (Homo sapiens) (UniProt Q8NH54)
T6 sequence (whole entry): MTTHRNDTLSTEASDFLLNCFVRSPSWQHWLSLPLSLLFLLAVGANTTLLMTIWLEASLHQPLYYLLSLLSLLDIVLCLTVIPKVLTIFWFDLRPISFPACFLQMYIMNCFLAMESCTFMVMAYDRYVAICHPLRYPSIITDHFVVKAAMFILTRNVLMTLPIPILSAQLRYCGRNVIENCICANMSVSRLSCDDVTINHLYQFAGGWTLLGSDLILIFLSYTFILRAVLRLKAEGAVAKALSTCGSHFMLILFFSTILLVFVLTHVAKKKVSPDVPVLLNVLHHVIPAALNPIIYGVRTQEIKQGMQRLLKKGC
Outline: as §1

OR56A5 (Homo sapiens) = molecular target: T7, OR56A5 (Homo sapiens) (UniProt P0C7T3)
T7 sequence (whole entry): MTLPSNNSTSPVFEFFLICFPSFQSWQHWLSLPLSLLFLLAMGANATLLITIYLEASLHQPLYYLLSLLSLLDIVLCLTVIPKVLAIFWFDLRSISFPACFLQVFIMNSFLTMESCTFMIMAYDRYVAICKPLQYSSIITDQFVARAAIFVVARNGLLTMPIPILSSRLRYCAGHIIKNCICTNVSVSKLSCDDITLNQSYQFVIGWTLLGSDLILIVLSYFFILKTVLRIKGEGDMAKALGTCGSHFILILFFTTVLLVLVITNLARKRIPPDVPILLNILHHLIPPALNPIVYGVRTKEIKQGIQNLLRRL
Outline: as §1

OR56B1 (Homo sapiens) = molecular target: T8, OR56B1 (Homo sapiens) (UniProt Q8NGI3)
T8 sequence (whole entry): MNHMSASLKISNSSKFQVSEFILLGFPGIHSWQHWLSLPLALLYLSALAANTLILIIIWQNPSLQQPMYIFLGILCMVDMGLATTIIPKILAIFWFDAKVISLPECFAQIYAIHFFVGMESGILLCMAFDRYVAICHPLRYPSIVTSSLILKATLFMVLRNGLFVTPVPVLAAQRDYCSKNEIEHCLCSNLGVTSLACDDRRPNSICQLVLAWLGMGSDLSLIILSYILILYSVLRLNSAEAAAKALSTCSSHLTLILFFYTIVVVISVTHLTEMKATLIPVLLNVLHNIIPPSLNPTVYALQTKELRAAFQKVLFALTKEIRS
Outline: as §1

OR56B4 (Homo sapiens) = molecular target: T9, OR56B4 (Homo sapiens) (UniProt Q8NH76)
T9 sequence (whole entry): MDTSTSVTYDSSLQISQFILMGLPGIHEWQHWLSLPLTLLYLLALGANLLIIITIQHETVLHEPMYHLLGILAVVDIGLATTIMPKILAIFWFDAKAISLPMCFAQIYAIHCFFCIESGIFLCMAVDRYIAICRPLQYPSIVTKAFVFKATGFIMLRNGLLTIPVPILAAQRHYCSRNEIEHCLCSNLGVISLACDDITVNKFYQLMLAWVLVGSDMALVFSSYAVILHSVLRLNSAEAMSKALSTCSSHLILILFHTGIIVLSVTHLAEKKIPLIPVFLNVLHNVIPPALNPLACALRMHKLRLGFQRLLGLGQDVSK
Outline: as §1

OR5A1 (Homo sapiens) = molecular target: T10, OR5A1 (Homo sapiens) (UniProt Q8NGJ0)
T10 sequence (whole entry): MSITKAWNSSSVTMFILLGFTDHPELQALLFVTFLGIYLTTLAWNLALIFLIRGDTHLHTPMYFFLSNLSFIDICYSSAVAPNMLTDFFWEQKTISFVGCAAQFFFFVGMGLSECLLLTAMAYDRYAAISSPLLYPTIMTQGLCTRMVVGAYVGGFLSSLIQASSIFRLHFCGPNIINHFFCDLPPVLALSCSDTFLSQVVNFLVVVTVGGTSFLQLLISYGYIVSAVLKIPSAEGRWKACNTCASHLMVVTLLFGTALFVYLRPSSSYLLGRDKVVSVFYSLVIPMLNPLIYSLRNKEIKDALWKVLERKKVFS
Outline: as §1

OR5A1 D183N = test system: T11, OR5A1 D183N
T11 sequence (whole entry): T10 sequence (whole entry) with D183N
Outline: as §1

OR5A2 (Homo sapiens) = molecular target: T12, OR5A2 (Homo sapiens) (UniProt Q8NGI9)
T12 sequence (whole entry): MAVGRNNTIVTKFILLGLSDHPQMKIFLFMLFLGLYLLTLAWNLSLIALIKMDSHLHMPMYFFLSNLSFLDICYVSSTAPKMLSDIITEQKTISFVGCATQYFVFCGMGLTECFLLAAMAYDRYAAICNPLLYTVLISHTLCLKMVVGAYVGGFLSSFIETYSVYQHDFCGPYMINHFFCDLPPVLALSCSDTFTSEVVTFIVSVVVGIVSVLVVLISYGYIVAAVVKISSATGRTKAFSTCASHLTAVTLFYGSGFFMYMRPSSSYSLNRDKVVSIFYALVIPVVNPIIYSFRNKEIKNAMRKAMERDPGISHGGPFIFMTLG
Outline: as §1

OR5AC2 (Homo sapiens) = molecular target: T13, OR5AC2 (Homo sapiens) (UniProt Q9NZP5)
T13 sequence (whole entry): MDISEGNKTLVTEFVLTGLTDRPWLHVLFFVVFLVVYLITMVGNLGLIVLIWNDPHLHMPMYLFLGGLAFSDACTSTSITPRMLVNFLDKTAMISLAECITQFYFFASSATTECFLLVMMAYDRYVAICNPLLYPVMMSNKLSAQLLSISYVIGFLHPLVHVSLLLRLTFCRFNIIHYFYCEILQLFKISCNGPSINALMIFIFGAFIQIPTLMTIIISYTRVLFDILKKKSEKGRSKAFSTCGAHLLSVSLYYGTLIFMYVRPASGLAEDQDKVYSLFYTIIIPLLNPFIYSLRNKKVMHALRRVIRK
Outline: as §1

OR5AK2 (Homo sapiens) = molecular target: T14, OR5AK2 (Homo sapiens) (UniProt Q8NH90)
T14 sequence (whole entry): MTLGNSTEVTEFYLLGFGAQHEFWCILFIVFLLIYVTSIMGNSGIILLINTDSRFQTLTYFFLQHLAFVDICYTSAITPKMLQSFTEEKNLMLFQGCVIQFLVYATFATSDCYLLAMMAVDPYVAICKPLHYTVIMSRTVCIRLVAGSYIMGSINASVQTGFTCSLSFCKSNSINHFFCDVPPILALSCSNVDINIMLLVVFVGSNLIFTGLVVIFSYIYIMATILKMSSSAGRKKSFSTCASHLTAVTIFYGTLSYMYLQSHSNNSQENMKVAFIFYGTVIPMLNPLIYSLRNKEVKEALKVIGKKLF
Outline: as §1

OR5AN1 (Homo sapiens) = molecular target: T15, OR5AN1 (Homo sapiens) (UniProt Q8NGI8)
T15 sequence (whole entry): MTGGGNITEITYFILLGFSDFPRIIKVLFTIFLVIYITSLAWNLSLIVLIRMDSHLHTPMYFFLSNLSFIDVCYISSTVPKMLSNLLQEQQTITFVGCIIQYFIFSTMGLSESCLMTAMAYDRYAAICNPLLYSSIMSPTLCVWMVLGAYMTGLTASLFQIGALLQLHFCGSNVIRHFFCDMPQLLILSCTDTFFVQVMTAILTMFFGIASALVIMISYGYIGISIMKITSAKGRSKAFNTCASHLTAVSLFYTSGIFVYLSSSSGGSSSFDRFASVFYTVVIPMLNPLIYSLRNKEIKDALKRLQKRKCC
Outline: as §1

OR5AP2 (Homo sapiens) = molecular target: T16, OR5AP2 (Homo sapiens) (UniProt Q8NGF4)
T16 sequence (whole entry): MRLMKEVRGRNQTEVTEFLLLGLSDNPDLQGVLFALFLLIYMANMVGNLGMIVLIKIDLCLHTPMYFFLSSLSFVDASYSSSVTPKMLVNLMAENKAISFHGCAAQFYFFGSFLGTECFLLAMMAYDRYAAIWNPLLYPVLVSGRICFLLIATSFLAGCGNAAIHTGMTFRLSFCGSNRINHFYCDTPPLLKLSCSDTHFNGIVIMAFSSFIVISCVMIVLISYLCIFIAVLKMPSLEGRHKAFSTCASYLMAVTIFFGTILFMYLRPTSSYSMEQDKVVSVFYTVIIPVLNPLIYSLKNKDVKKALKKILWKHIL
Outline: as §1

Measured: odorant receptor agonist call

CC1=C(O)C(=O)OC1C (configuration not stated)
inactive: all assays above

Cc1cnc(C)c(C)n1
inactive: all assays above
